Columns and labels:
Assay type in all cases: organism-based
[1] = Toxicity in female Sprague-Dawley rat assessed as histopathological changes in bone marrow at 450 mg/kg/day, po administered for 4 weeks measured post last dose; conditions: in vivo, 672 h
How it was run: (§1)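 SD rats, 6-7 weeks old (96 in total), split into vehicle, 50, 150 and 450 mg/kg/day groups of 12 females and 12 males each, given oral doses once daily for 4 weeks, then 2 weeks of recovery. Mortality, body weight, food intake, eyes, urine and neuropsychic signs were observed. Organ and bone marrow histopathology was done on 8 rats per sex per group after the last dose and on the remaining 4 per sex after 14 days of recovery.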

[2] = Toxicity in female Sprague-Dawley rat assessed as mortality at 50 to 450 mg/kg/day, po administered for 4 weeks followed by 2 week recovery period; conditions: in vivo, 672 h, dose 50-450 mg/kg/day; how it was run: as §1
[3] = Toxicity in male Sprague-Dawley rat assessed as change in platelet count at 150 mg/kg/day, po administered for 4 weeks followed by 2 week recovery period (Rvb =1077 +/- 117 10^9/L); conditions: in vivo, 672 h
[4] = Toxicity in female Sprague-Dawley rat assessed as change in lymphocyte level at 150 mg/kg/day, po administered for 4 weeks followed by 2 week recovery period (Rvb =76.9 +/- 4.6 %); conditions: in vivo, 672 h
[5] = Toxicity in female Sprague-Dawley rat assessed as change in hematocrit level at 450 mg/kg/day, po administered for 4 weeks followed by 2 week recovery period (Rvb =41.1 +/- 1.4 %); conditions: in vivo, 672 h

CC(=O)NC[C@@H]1OC(=O)N2c3cc(F)c(N4CCSCC4)cc3OC[C@@H]12
Activity [1]: Non-Toxic | Activity [2]: Non-Toxic | Activity [3]: 998 10^9/L | Activity [4]: 83% | Activity [5]: 36.9%

— ChEMBL document CHEMBL4725282, “Discovery of a Conformationally Constrained Oxazolidinone with Improved Safety and Efficacy Profiles for the Treatment of Multidrug-Resistant Tuberculosis” (J Med Chem, 2020)
